Laboratory results taken from ChEMBL document CHEMBL1255468 (Antimicrob Agents Chemother, 2010).
Activity calls are given as the source filed them. The calls are words filed in the database; no cut-off is given here.

Assays:
Trypanosoma cruzi [1] = assay: Antitrypanosomal activity against Trypanosoma cruzi Y infected in mouse assessed as decrease in mouse mortality at 200 mg/kg, po upto 40 days post infection; type: functional, organism-based; parameters: dose 200 mg/kg
Outline: (§1)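 Male Swiss mice (6–8 weeks, 18–20 g), 8–10 per group, infected i.p. with 10^4 bloodstream trypomastigotes (Y strain). On dpi 5, a single 200 mg/kg oral gavage dose was given in water with 10% Tween-80. Parasitemia was counted daily from dpi 6 to 21 by the Pizzi-Brener method. Body weight was recorded weekly. Mortality was recorded daily, and cumulative mortality at 40 dpi and M50 were calculated.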

Trypanosoma cruzi [2] = assay: Antitrypanosomal activity against Trypanosoma cruzi Y infected in mouse assessed as decrease in parasitemia in blood at 200 mg/kg, po upto 40 days post infection; type: functional; outline: as §1
Trypanosoma cruzi [3] = assay: Antitrypanosomal activity against Trypanosoma cruzi Y infected in mouse assessed as decrease in mouse mortality at 200 mg/kg, po after 20 days post infection; type: functional, organism-based; parameters: dose 200 mg/kg; outline: as §1
Trypanosoma cruzi [4] = assay: Antitrypanosomal activity against Trypanosoma cruzi amastigotes infected in mouse peritoneal macrophages assessed as endocytic index at 30 uM after 1-4 days; type: functional, organism-based
Outline: (§2)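 Swiss mouse peritoneal macrophages (3 × 10^5/well) were plated for 24 h, then infected with Y-strain trypomastigotes (10:1) in DMEM with 10% FCS for 3 h. Free parasites were washed off, and compounds were added at 2.5–30 µM final for 1–4 days. Cells were fixed in Bouin's solution and stained with Giemsa. Percent infection and endocytic index (parasites/100 cells) were counted, and IC50 was derived. Three independent experiments.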

Trypanosoma cruzi [5] = assay: Antitrypanosomal activity against Trypanosoma cruzi infected in mouse assessed as decrease in mortality rate at 100 mg/kg, po after 6 days post infection; type: functional, organism-based; parameters: dose 100 mg/kg
Outline: (§3)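 Male Swiss mice, 8–10 per group, infected i.p. with 10^4 bloodstream trypomastigotes. From dpi 6, mice received 10 consecutive daily gavage doses of 100 mg/kg in water with 10% Tween-80. Parasitemia was read daily on dpi 6–21 by the Pizzi-Brener method. Mortality was noted daily, and %CM at 40 dpi and M50 were calculated.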

Trypanosoma cruzi [6] = assay: Antitrypanosomal activity against Trypanosoma cruzi trypomastigotes assessed as increase in vesicles size near the flagellar pocket at 17 uM after 24 hrs by Transmission electron microscopy; type: functional, organism-based
Outline: (§4)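 Y-strain bloodstream trypomastigotes (5 × 10^6/ml) were treated for 24 h, washed in PBS, and fixed in 2.5% glutaraldehyde in 0.1 M cacodylate (pH 7.2). They were postfixed with OsO4/ferricyanide/CaCl2, dehydrated in acetone, and embedded in epoxy. Ultrathin sections were stained with uranyl acetate and lead citrate and examined by transmission EM.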

Trypanosoma cruzi [7] = assay: Antitrypanosomal activity against Trypanosoma cruzi amastigotes infected in mouse embryo heart muscle cells assessed as endocytic index at 40 uM; type: functional, organism-based
Outline: (§5)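 Mouse embryo heart muscle cells (10^5/well) were plated on gelatin-coated coverslips and infected after 24 h with trypomastigotes at 10:1 parasite/host cell. After another 24 h, cultures were washed and exposed to compounds at 10–40 µM final. At intervals, cells were fixed in Bouin's solution and stained with Giemsa. Percent infection and endocytic index (parasites/100 cells) were counted, and IC50 was derived.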

Trypanosoma cruzi [8] = assay: Antitrypanosomal activity against Trypanosoma cruzi trypomastigotes assessed as alteration in autophagosome-like structure formation at 17 uM after 24 hrs by Transmission electron microscopy; type: functional, organism-based; outline: as §4
[9] = Cytotoxicity against Swiss mouse peritoneal macrophages after 48 hrs by MTT assay; type: cell-based, Peritoneal macrophage cell; conditions: read-out: LC50
Outline: (§6)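 Uninfected host cells were exposed to compounds at 37°C for 2 days, with compound stocks in DMSO. Cells were Swiss mouse peritoneal macrophages or primary mouse embryo heart muscle cells (18-day embryos, trypsin/collagenase dissociated, gelatin-coated coverslips, DMEM with horse and fetal calf sera, chicken embryo extract). Viability was read by MTT at 490 nm to give LC50.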

Mus musculus [10] = assay: Toxicity in mouse assessed as GPT level in blood at 400 mg/kg, po after 4 days; type: organism-based; parameters: dose 400 mg/kg, route oral; conditions: in vivo, 96 h
Outline: (§7)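 Uninfected male Swiss mice, 8–10 per group, received by gavage either a single 400 mg/kg dose or 10 doses of 100 mg/kg (vehicle water with 10% Tween-80). GOT, GPT and urea were measured directly in blood with the Reflotron system, and body weight was recorded. Single-dose toxicity was analyzed 4 days after treatment.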

Mus musculus [11] = assay: Toxicity in mouse assessed as body weight at 400 mg/kg, po after 4 days; type: organism-based; parameters: dose 400 mg/kg, route oral; conditions: in vivo, 96 h; outline: as §7
Mus musculus [12] = assay: Toxicity in mouse assessed as GOT level in blood at 400 mg/kg, po after 4 days; type: organism-based; parameters: dose 400 mg/kg, route oral; conditions: in vivo, 96 h; outline: as §7
Mus musculus [13] = assay: Toxicity in mouse assessed as urea level in blood at 400 mg/kg, po after 4 days; type: organism-based; parameters: dose 400 mg/kg, route oral; conditions: in vivo, 96 h; outline: as §7
Trypanosoma cruzi [14] = assay: Antitrypanosomal activity against Trypanosoma cruzi infected in mouse assessed as decrease in parasitemia in blood at 100 mg/kg, po after 6 days post infection; type: functional; outline: as §3
[15] = Cytotoxicity against swiss mouse HMC after 48 hrs by MTT assay; conditions: read-out: LC50; outline: as §6
Trypanosoma cruzi [16] = assay: Antitrypanosomal activity against Trypanosoma cruzi amastigotes infected in mouse peritoneal macrophages assessed as inhibition of infection at 30 uM after 1-4 days; type: functional, organism-based; outline: as §2
Trypanosoma cruzi [17] = assay: Antitrypanosomal activity against Trypanosoma cruzi trypomastigotes assessed as parasite body rounding at 17 uM after 24 hrs by scanning electron microscopy; type: functional, organism-based
Outline: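 Trypomastigotes (5 × 10^6/ml) were treated for 24 h and adhered to poly-L-lysine coverslips. They were fixed in 2.5% glutaraldehyde in 0.1 M cacodylate (pH 7.2) for 40 min and postfixed for 30 min in 1% OsO4, 0.8% ferricyanide and 2.5 mM CaCl2. Samples were acetone-dehydrated, critical-point dried, gold-coated (20 nm) and examined by scanning EM.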

Trypanosoma cruzi [18] = assay: Antitrypanosomal activity against Trypanosoma cruzi infected in mouse assessed as reduction in inflammatory foci in cardiac muscle at 100 mg/kg, po after 6 days post infection; type: functional, organism-based; parameters: dose 100 mg/kg; conditions: Muscle tissue
Outline: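 Infected mice were dosed by gavage at 100 mg/kg daily for 10 days from dpi 6. Two mice per group were euthanized at 14 dpi. Paraffin heart sections were stained with hematoxylin-eosin. Under a 40× objective, parasite nests and inflammatory foci (≥10 mononuclear cells) were counted per mm2 over 30 fields.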

Trypanosoma cruzi [19] = assay: Antitrypanosomal activity against Trypanosoma cruzi amastigotes infected in mouse peritoneal macrophages assessed as inhibition of infection after 3 day; type: functional, organism-based; conditions: 72 h; outline: as §2
Trypanosoma cruzi [20] = assay: Antitrypanosomal activity against Trypanosoma cruzi trypomastigotes assessed as alteration in flagellar structure with membrane expansion at […] after 24 hrs by Transmission electron microscopy; type: functional, organism-based
Trypanosoma cruzi [21] = assay: Antitrypanosomal activity against Trypanosoma cruzi amastigotes infected in mouse peritoneal macrophages assessed as endocytic index after 1 day; type: functional, organism-based; conditions: 24 h; outline: as §2
Trypanosoma cruzi [22] = assay: Antitrypanosomal activity against Trypanosoma cruzi Y infected in mouse assessed as decrease in mouse mortality at 200 mg/kg, po after 16 days post infection; type: functional; parameters: scale not given: the % may be the effect or the level left
Outline: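 Male albino Swiss mice (6 to 8 weeks, 18 to 20 g), 8 to 10 per group, infected i.p. with 10^4 Y-strain bloodstream trypomastigotes. […] Parasitemia checked daily by Pizzi-Brener method; mortality noted daily to 40 dpi, cumulative mortality and M50 calculated.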

Mus musculus [23] = assay: Toxicity in mouse assessed as GPT level in blood at 100 mg/kg, po after 4 days; type: organism-based; parameters: dose 100 mg/kg, route oral; conditions: in vivo, 96 h; outline: as §7
Trypanosoma cruzi [24] = assay: Antitrypanosomal activity against Trypanosoma cruzi trypomastigotes assessed as alteration in nuclear envelop dilation at […] after 24 hrs by Transmission electron microscopy; type: functional, organism-based
Trypanosoma cruzi [25] = assay: Antitrypanosomal activity against Trypanosoma cruzi amastigotes infected in mouse peritoneal macrophages assessed as inhibition of infection after 1 day; type: functional, organism-based; conditions: 24 h; outline: as §2
Trypanosoma cruzi [26] = assay: Antitrypanosomal activity against Trypanosoma cruzi amastigotes infected in mouse peritoneal macrophages assessed as endocytic index after 2 day; type: functional, organism-based; conditions: 48 h; outline: as §2
Trypanosoma cruzi [27] = assay: Antitrypanosomal activity against Trypanosoma cruzi amastigotes infected in mouse peritoneal macrophages assessed as endocytic index after 3 day; type: functional, organism-based; conditions: 72 h; outline: as §2
Trypanosoma cruzi [28] = assay: Antitrypanosomal activity against Trypanosoma cruzi trypomastigotes assessed as parasite body rounding at […] after 24 hrs by scanning electron microscopy; type: functional, organism-based
Trypanosoma cruzi [29] = assay: Antitrypanosomal activity against Trypanosoma cruzi amastigotes infected in mouse peritoneal macrophages assessed as inhibition of infection after 4 day; type: functional, organism-based; conditions: 96 h; outline: as §2
Mus musculus [30] = assay: Toxicity in mouse assessed as GOT level in blood at 100 mg/kg, po after 4 days; type: organism-based; parameters: dose 100 mg/kg, route oral; conditions: in vivo, 96 h; outline: as §7
Trypanosoma cruzi [31] = assay: Antitrypanosomal activity against Trypanosoma cruzi amastigotes infected in mouse peritoneal macrophages assessed as endocytic index after 4 day; type: functional, organism-based; conditions: 96 h; outline: as §2
Trypanosoma cruzi [32] = assay: Antitrypanosomal activity against Trypanosoma cruzi trypomastigotes assessed as alteration in autophagosome-like structure formation at […] after 24 hrs by Transmission electron microscopy; type: functional, organism-based
Trypanosoma cruzi [33] = assay: Antitrypanosomal activity against Trypanosoma cruzi amastigotes infected in mouse embryo heart muscle cells assessed as inhibition of infection; type: functional, organism-based; conditions: TDE = time-dependent effect; outline: as §5
Mus musculus [34] = assay: Toxicity in mouse assessed as urea level in blood at 100 mg/kg, po after 4 days; type: organism-based; parameters: dose 100 mg/kg, route oral; conditions: in vivo, 96 h; outline: as §7
Trypanosoma cruzi [35] = assay: Antitrypanosomal activity against Trypanosoma cruzi amastigotes infected in mouse embryo heart muscle cells assessed as inhibition of infection after 24 hrs; type: functional, organism-based; outline: as §5
[36] = Selectivity index, ratio of LC50 for mouse HMC to IC50 for inhibition of Trypanosoma cruzi amastigotes
Trypanosoma cruzi [37] = assay: Antitrypanosomal activity against Trypanosoma cruzi amastigotes infected in mouse peritoneal macrophages assessed as inhibition of infection after 2 day; type: functional, organism-based; conditions: 48 h; outline: as §2
[38] = Selectivity index, ratio of LC50 for mouse peritoneal macrophages to IC50 for inhibition of Trypanosoma cruzi amastigotes
Outline: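 SI = LC50/IC50 in peritoneal macrophages. LC50 came from the 2-day MTT assay on uninfected macrophages. Cells were Bouin-fixed and Giemsa-stained, and endocytic index (parasites/100 cells) was counted. Three independent experiments.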

Trypanosoma cruzi [39] = assay: Antitrypanosomal activity against Trypanosoma cruzi amastigotes infected in mouse embryo heart muscle cells assessed as endocytic index; type: functional, organism-based; outline: as §5

Compound: Cn1c([N+](=O)[O-])cnc1-c1nnc(N/N=C\c2ccccc2O)s1
- Activity (Trypanosoma cruzi [1]): inactive
- Activity (Trypanosoma cruzi [2]): inactive

Compound: Cn1c([N+](=O)[O-])cnc1-c1nnc(N/N=C\c2cc(C(C)(C)C)c(O)c(C(C)(C)C)c2)s1
- Activity (Trypanosoma cruzi [3]): inactive
- Activity (Trypanosoma cruzi [2]): Active

Compound: Cn1c([N+](=O)[O-])cnc1-c1nnc(N/N=C\c2ccc(Br)cc2)s1
- Activity (Trypanosoma cruzi [4]): inactive
- Activity (Trypanosoma cruzi [5]): Active
- Activity (Trypanosoma cruzi [6]): Active
- Activity (Trypanosoma cruzi [7]): inactive
- Activity (Trypanosoma cruzi [8]): Active
- CC50 at 48 h [9]: > 60 µM
- Activity (Mus musculus [10]): 27.9 U/L
- Activity (Mus musculus [11]): 25.2 g
- Activity (Mus musculus [12]): 118 U/L
- Activity (Mus musculus [13]): 62.7 mg/dL
- Activity (Trypanosoma cruzi [1]): Active
- Activity (Trypanosoma cruzi [14]): inactive
- Activity (Trypanosoma cruzi [2]): 60%
- CC50 at 48 h [15]: > 120 µM
- Activity (Trypanosoma cruzi [16]): inactive
- Activity (Trypanosoma cruzi [17]): Active
- Activity (Trypanosoma cruzi [18]): Active

Compound: Cn1c([N+](=O)[O-])cnc1-c1nnc(N/N=C\c2ccc(O)c(O)c2)s1 [BRAZILIZONE A]
- IC50 (Trypanosoma cruzi [19]): 2.6 µM
- Activity (Trypanosoma cruzi [20]): Active
- IC50 (Trypanosoma cruzi [21]): 2 µM
- Activity (Trypanosoma cruzi [22]): 50%
- Activity (Trypanosoma cruzi [5]): inactive
- Activity (Mus musculus [23]): Non-toxic
- Activity (Trypanosoma cruzi [24]): Active
- IC50 (Trypanosoma cruzi [25]): 2.1 µM
- IC50 (Trypanosoma cruzi [26]): 2.2 µM
- CC50 at 48 h [9]: > 60 µM
- Activity (Mus musculus [10]): 22.7 U/L
- IC50 (Trypanosoma cruzi [27]): 1.4 µM
- Activity (Trypanosoma cruzi [28]): Active
- Activity (Mus musculus [11]): 25.8 g
- Activity (Mus musculus [12]): 62.4 U/L
- IC50 (Trypanosoma cruzi [29]): 1.7 µM
- Activity (Mus musculus [30]): Non-toxic
- IC50 (Trypanosoma cruzi [31]): 1.9 µM
- Activity (Mus musculus [13]): 51.6 mg/dL
- Activity (Trypanosoma cruzi [32]): Active
- Activity (Trypanosoma cruzi [1]): inactive
- Activity (Trypanosoma cruzi [33]): tde
- Activity (Mus musculus [34]): Non-toxic
- Activity (Trypanosoma cruzi [35]): Dose-dependent effect
- Activity (Trypanosoma cruzi [14]): inactive
- fold change (FC) [36]: > 32
- IC50 (Trypanosoma cruzi [37]): 4.4 µM
- Ratio LC50/IC50 [38]: >27
- Activity (Trypanosoma cruzi [2]): inactive
- CC50 at 48 h [15]: > 240 µM
- Activity (Trypanosoma cruzi [18]): inactive
- IC50 (Trypanosoma cruzi [39]): 7.6 µM
